Experimental data reported in ChEMBL document CHEMBL4725436, “Gibberellin JRA-003: A Selective Inhibitor of Nuclear Translocation of IKKα” (ACS Med Chem Lett, 2020).
Active and inactive are the calls of the source. No cut-off for these calls is given here.

Legend:
[1] = Selectivity index, ratio of IC50 for human HS895SK cells to EC50 for human CA46 cells measured after 24 hrs by CellTiter-Glo luminescent assay
Summary of the method: (§1)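 High-throughput viability screen of test agents across a panel of 22 cancerous and noncancerous human cell lines. Viability was read by CellTiter-Glo luminescence.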

[2] = target: T1, Inhibitor of nuclear factor kappa-B kinase subunit beta (Homo sapiens) (UniProt O14920); assay: Inhibition of IKKbeta in human HeLa cells assessed as reduction in IL-1 beta-stimulated IKK beta nuclear translocation at 10 uM pretreated with compound for 4 hrs followed by stimulation with IL-1 beta for 1 hr by immunohistochemical staining/confocal microscopy; assay type: cell-based
T1 sequence (whole entry): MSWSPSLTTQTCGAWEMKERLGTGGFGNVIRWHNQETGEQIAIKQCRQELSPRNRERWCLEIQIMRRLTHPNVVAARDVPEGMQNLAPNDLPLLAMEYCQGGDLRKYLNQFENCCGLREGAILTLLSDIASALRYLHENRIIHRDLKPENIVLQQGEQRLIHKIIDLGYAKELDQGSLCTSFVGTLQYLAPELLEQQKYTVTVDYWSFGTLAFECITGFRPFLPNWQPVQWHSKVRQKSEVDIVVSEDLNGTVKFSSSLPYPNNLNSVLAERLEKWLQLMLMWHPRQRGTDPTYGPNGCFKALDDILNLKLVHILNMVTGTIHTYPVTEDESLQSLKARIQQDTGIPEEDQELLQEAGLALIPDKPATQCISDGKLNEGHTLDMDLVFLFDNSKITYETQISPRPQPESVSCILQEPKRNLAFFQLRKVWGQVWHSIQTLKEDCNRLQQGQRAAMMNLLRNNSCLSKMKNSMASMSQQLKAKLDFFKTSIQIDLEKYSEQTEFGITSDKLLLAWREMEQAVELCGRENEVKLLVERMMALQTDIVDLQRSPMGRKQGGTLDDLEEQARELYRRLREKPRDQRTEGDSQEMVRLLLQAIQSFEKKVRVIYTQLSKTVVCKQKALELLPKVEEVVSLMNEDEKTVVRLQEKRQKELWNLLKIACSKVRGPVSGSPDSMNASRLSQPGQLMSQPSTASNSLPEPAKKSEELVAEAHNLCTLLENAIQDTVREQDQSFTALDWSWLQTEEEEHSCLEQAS
Summary of the method: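 HeLa cells were pretreated with DMSO or test agent for 4 h, then stimulated with IL-1β (or vehicle) for 1 h. NF-κB pathway members were immunostained with AF488-tagged antibodies, nuclei were counterstained with DAPI, and compartmental localization was imaged by confocal microscopy.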

[3] = target: T1, Inhibitor of nuclear factor kappa-B kinase subunit beta (Homo sapiens); assay: Inhibition of IKK beta nuclear translocation in human HEK-293T cells assessed as reduction in IKK beta level in nucleus at 15 uM pretreated with compound for 1 hr followed by stimulation with IL-1 beta for 3 hrs by western blot analysis; assay type: subcellular
Summary of the method: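 HEK 293T cells were pretreated with vehicle or test agent, then stimulated with IL-1β (or vehicle). Cells were lysed and nuclei separated, and the cytosolic and nuclear fractions were each probed for IKKα and IKKβ by Western blotting.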

[4] = Selectivity index, ratio of IC50 for human Hs888Lu cells to EC50 for human CA46 cells measured after 24 hrs by CellTiter-Glo luminescent assay; assay type: toxicity; conditions: Hs888Lu cells (IC50) versus CA46 cells (EC50); summary of the method: as §1
[5] = target: T1, Inhibitor of nuclear factor kappa-B kinase subunit beta (Homo sapiens); assay: Inhibition of JRA-031 binding to IKKbeta in TNF-alpha-stimulated human HEK293T cells at 1 uM pretreated with compound for 1 hr followed by labeling with JRA-031 for 1 hr followed by stimulation with TNF-alpha for 1 hr by pull down based mass spectrometry; assay type: cell-based; conditions: HEK-293T
[6] = Selectivity index, ratio of IC50 for human Hs888lu cells to EC50 for human HCC1599 cells measured after 24 hrs by CellTiter-Glo luminescent assay; summary of the method: as §1
[7] = Selectivity index, ratio of IC50 for human Hs888Lu cells to EC50 for human SU-DHL-4 cells measured after 24 hrs by CellTiter-Glo luminescent assay; assay type: toxicity; conditions: Hs888Lu cells (IC50) versus SU-DHL-4 cells (EC50); summary of the method: as §1
SUD4 = assay: Cytotoxicity against human SU-DHL-4 cells assessed as reduction in cell viability measured after 24 hrs by CellTiter-Glo luminescent assay; assay type: functional, cell-based; conditions: SU-DHL-4, 24 h; summary of the method: as §1
[8] = Inhibition of IKKalpha/IKKbeta in human HEK293T cells transfected with firefly luciferase gene assessed as inhibition of TNF-alpha-stimulated NF-kappaB signalling preincubated for 1 hr followed by TNF alpha stimulation measured after 3 hrs by luciferase reporter gene assay; assay type: cell-based; conditions: HEK-293T
Summary of the method: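 Commercial NF-κB-driven luciferase reporter assay in HEK 293T cells stimulated with TNFα. EC50 was derived from the luminescence readout.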

[9] = Selectivity index, ratio of IC50 for human HS895SK cells to EC50 for human SU-DHL-4 cells measured after 24 hrs by CellTiter-Glo luminescent assay; summary of the method: as §1
NCI-H446 = assay: Cytotoxicity against human NCI-H446 cells assessed as reduction in cell viability measured after 24 hrs by CellTiter-Glo luminescent assay; assay type: functional, cell-based; conditions: NCI-H446, 24 h; summary of the method: as §1
[10] = Selectivity index, ratio of IC50 for human Hs578Bst cells to EC50 for human HS578T cells measured after 24 hrs by CellTiter-Glo luminescent assay; assay type: toxicity; conditions: Hs578Bst cells (IC50) versus HS578T cells (EC50); summary of the method: as §1
HCC1599 = assay: Cytotoxicity against human HCC1599 cells assessed as reduction in cell viability measured after 24 hrs by CellTiter-Glo luminescent assay; assay type: functional, cell-based; conditions: HCC1599, 24 h; summary of the method: as §1
[11] = Cytotoxicity against human Hs888Lu cells assessed as reduction in cell viability measured after 24 hrs by CellTiter-Glo luminescent assay; assay type: cell-based; summary of the method: as §1
[12] = Selectivity index, ratio of IC50 for human Hs895SK cells to EC50 for human HS578T cells measured after 24 hrs by CellTiter-Glo luminescent assay; assay type: toxicity; conditions: Hs895SK cells (IC50) versus HS578T cells (EC50); summary of the method: as §1
[13] = Inhibition of IKKalpha/IKKbeta in human HEK293T cells transfected with firefly luciferase gene assessed as inhibition of IL-1 beta-stimulated NF-kappaB signalling preincubated for 1 hr followed by IL-1 beta stimulation measured after 3 hrs by luciferase reporter gene assay; assay type: cell-based; conditions: HEK-293T

Compound: C=C1C[C@]23C[C@@]1(O)CC[C@H]2[C@@]12C=CC(=O)[C@@](C)(C(=O)O1)[C@H]2[C@@H]3C(=O)OC
- Ratio IC50/EC50 [1]: 500
- inhibition [2]: Active
- inhibition [3]: Active
- selectivity ratio at 24 h [4]: 500
- inhibition [5]: Active
- Ratio IC50/EC50 [6]: 500
- selectivity ratio at 24 h [7]: 500
- EC50 (SUD4): < 0.04 µM
- EC50 [8]: 2.6 µM
- Ratio IC50/EC50 [9]: 500
- EC50 (NCI-H446): 0.061 µM
- selectivity ratio at 24 h [10]: 500
- EC50 (HCC1599): 0.15 µM
- IC50 [11]: > 10 µM
- selectivity ratio at 24 h [12]: > 500
- IC50 [13]: 6 µM
